An excerpt weighted towards active compounds, which were near 2.9% of everything screened.
TRPC4 PAM: allosterically enhances the mouse TRPC4 cation channel; Q9QUQ5; HEK293 TRPC4beta/mu-opioid, DAMGO EC20, Fluo-4 Ca2+ flux; hits give high values; B-score at 10 µM; hit rate 0.42% among 310,000; AID 2227;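 active means B-score of calcium response area above 5 SD of library B-scores, with initial fluorescence ratio within 5 SD of library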
TRPC4 inh: blocks the mouse TRPC4 cation channel; Q9QUQ5; HEK293 TRPC4beta/mu-opioid, DAMGO-evoked Fluo4 calcium flux; hits give low values; B-score at 10 µM; hit rate 0.39% among 300,000; AID 2247;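 active means B-score over 3 SD under the library average, no early fluorescence shift, positive overall ratio signal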
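System: stable TRPC4beta/mu-opioid receptor HEK293 cells; Dosing: single-point compound dosing; Measured by: Fluo4 Ca2+ flux fluorescence; Read-out basis: per-well B score of integrated baseline-normalized Fluo4 ratio.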
TRPC4 agonist: activators of mouse TRPC4 channel; Q9QUQ5; AID 2237; B-score at 10 µM; hit rate 0.49% among 310,000; HEK293 TRPC4beta/mu-opioid, Fluo4 calcium fluorescence; hits give high values;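 active means B-score above 5 SD of library B-scores, and initial fluorescence ratio not above library mean plus 5 SD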;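 further: positive B-score marks a calcium rise read as TRPC4 activation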
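Test system: HEK293 cells stably co-expressing mouse TRPC4beta and mu-opioid receptor | Schedule: Fluo4 dye loading 45 min at room temperature, 110 s recording | Measured by: Kinetic Fluo4 calcium fluorescence, 5 s baseline at 1 Hz | Evaluation: B score of integrated ratio | Controls: Buffer (low) and maximal DAMGO (high)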
Kir21 block: inhibitors of mouse Kir2.1 inward-rectifier potassium channel | P35561 | HEK293-Kir2.1, FluxOR thallium flux fluorescence; hits give low values | B-score at 10 µM | hit rate 0.85% among 310,000;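 active means fluorescence ratio B-score at or below minus 3 SD of library scores, with starting-brightness B-score within 2 SD, cut at about -4.2 in these data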;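 further: channel flux triggered by added potassium and thallium sulfate stimulus; B-score of peak minus minimum fluorescence over baseline after thallium stimulus; more negative B-score means stronger Kir2.1 block with less thallium influx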
Target sequence (P35561 whole entry, looked up): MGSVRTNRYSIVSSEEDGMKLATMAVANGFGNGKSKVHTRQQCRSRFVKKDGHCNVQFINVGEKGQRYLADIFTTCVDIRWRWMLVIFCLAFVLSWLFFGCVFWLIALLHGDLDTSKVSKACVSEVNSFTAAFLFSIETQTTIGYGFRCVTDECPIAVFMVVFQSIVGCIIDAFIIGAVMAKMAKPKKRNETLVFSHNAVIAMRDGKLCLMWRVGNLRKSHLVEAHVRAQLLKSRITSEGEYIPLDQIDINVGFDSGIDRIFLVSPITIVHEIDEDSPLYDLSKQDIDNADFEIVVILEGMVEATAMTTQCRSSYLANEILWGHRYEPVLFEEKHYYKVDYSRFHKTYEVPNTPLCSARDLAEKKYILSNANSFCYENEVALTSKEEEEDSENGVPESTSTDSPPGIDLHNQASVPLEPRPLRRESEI
TRPC6 inhibitor: blocks the mouse TRPC6 cation channel | HEK293-TRPC6, membrane potential dye, ACh-evoked depolarization; hits give low values | B-score at 10 µM | hit rate 1.1% among 310,000;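 active means B-score under library mean minus 3 SD, initial fluorescence not abnormally high, positive integrated signal ratio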;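 further: B-score derived from integrated fluorescence ratio over the kinetic read; more negative B-score means stronger inhibition of depolarization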
TRPC6 activator: mouse TRPC6 channel activation; HEK293-TRPC6 membrane potential dye fluorescence; hits give high values; Q61143; hit rate 0.13% among 310,000; B-score at 10 µM; AID 2550;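 active means B-score of the integrated fluorescence ratio above library mean plus 3 SD, and starting fluorescence ratio within library mean plus 5 SD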;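 further: higher score means more depolarization so channel activation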
Of the large screens only hits and unclear results are named; the others gave an inactive call.

CC(Cc1ccccc1)NC(=O)CC(c1ccccc1)c1ccccc1O (configuration not stated)	none
Cc1ccc(-c2nnc(N(C)C(=O)c3cccnc3)s2)cc1	none
O=C(C(=O)N1CCN(c2ccccc2F)CC1)c1c[nH]c2ccccc12	none
Cc1ccc(C(=O)NNC(=O)c2csc(N3CCOCC3)n2)s1	none
COc1ccc(C2NC(=O)NC(c3ccccc3)=C2c2nc3ccccc3s2)cc1 (configuration not stated)	none
CN1CCN(C(=O)C23CC4CC(CC(C4)C2)C3)CC1	none
c1ccc(Nc2nc(Nc3ccccc3)nc(N3CCNCC3)n2)cc1	TRPC4 agonist 146
CCOC(=O)c1c(CSc2ccsc2)n(C)c2cc(Br)c(O)c(CN(C)C)c12	Kir21 block -7.1
CCOCC(=O)N1CCN(Cc2ccc3c(c2)OCO3)CC1	none
COc1cc(OC)cc(C(=O)NCCCN2CCN(CCCNC(=O)c3cc(OC)cc(OC)c3)CC2)c1	TRPC4 agonist 119
CN1CCN(c2ccc(NC(=O)c3ccc(-c4cccc([N+](=O)[O-])c4)o3)cc2)CC1	TRPC4 agonist 167
CCOC(=O)c1c(CN2CCOCC2)n(-c2ccccc2)c2cc(Br)c(O)c(CN(C)C)c12	none
CC(=O)c1ccc(NC(=O)CCCN2C(=O)C(c3ccccc3)Oc3cccnc32)cc1 (configuration not stated)	Kir21 block -4.25
CC(=O)c1ccc(OCC(O)CN2CCOCC2)cc1 (configuration not stated)	none
COc1cc(/C=C2\C(=O)N(c3ccc(NC(C)=O)cc3)N=C2c2ccccc2)ccc1O	TRPC4 PAM 15
O=C1C=C(c2ccccc2)CC(c2ccc(F)cc2)C1 (configuration not stated)	none
COc1ccc(/C=N/c2c(-c3ccco3)nc3ccccn23)cc1OC	none
NC(N)=NCCCC(NC(=O)c1ccccc1)C(=O)Nc1ccc([N+](=O)[O-])cc1 (configuration not stated)	TRPC4 agonist 123
Cc1noc(C)c1S(=O)(=O)N1CCC(C(=O)NCCCN2CC(C)CC(C)C2)CC1 (configuration not stated)	TRPC4 agonist 111
COCCSc1ccccc1C(=O)N1CCC(Cc2ccccc2)CC1	TRPC4 inh -7, TRPC4 agonist 44
CCC1CCCCN1S(=O)(=O)c1ccc(C(=O)N(CCCN(C)C)c2nc3cc4c(cc3s2)OCO4)cc1 (configuration not stated)	TRPC4 agonist 130
COc1cc(CNC(C)(C)CO)cc(Br)c1OCc1ccc(Cl)cc1	Kir21 block -4.8
C=CCn1c(COc2ccc(Cl)cc2)nnc1SCc1ccc(C#N)cc1	none
NS(=O)(=O)c1cc(C(=O)NCCc2ccccn2)ccc1Cl	none
COc1cccc(CNCc2ccccn2)c1OC	TRPC4 inh -6, TRPC4 agonist 63
Cc1cccc(C(=O)NC(=S)NNC(=O)c2cccs2)c1	TRPC4 agonist 236
Cc1cc(Cl)ccc1OC(C)C(=O)Nc1ccccc1N1CCOCC1 (configuration not stated)	TRPC4 PAM 22
CSc1nc2ncnc(N)c2[nH]1	none
NCCc1nc(-c2ccccc2)cs1	TRPC4 agonist 116
Cc1ccccc1OCC(=O)N1N=C(C(F)(F)F)CC1(O)C(C)(C)C (configuration not stated)	none
CSc1cccc(NC(=S)NCCCN2CCN(c3ccc(F)cc3)CC2)c1	Kir21 block -5.78
O=C(NCc1ccco1)c1cc2cc3ccc(Cl)cc3nc2o1	none
OCCNc1nc(Nc2ccccc2C(F)(F)F)nc(N2CCCC2)n1	none
CC(=O)Nc1ccc(S(=O)(=O)N2CCN(c3nc(NC4CCCC4)c4ccccc4n3)CC2)cc1	none
Cc1sc(NC(=O)C2CCCCC2C(=O)O)c(C(N)=O)c1-c1ccc(C(C)(C)C)cc1 (configuration not stated)	TRPC4 inh -5
O=S(=O)(c1ccccc1)N1CCCC1c1cccs1 (configuration not stated)	Kir21 block -5.4
CCC(=O)NCCc1nc2cc(NC(=O)COc3ccccc3)ccc2n1C	none
Oc1cccc(/C=N/NC(=S)Nc2cccnc2)c1O	TRPC4 agonist 50
CCCn1c(Nc2nc3ccccc3n2C)nc2ccccc21	none
O=C1CC(=O)N(CCNc2ncc(C(F)(F)F)cc2Cl)C(=O)N1	none
Clc1ccc2nc(N3CCNCC3)nc(-c3ccccc3)c2c1	TRPC4 agonist 102, Kir21 block -4.9
Cc1ccc(S(=O)(=O)N2CCC(C(=O)OCC(=O)N(C)CC(=O)Nc3ccc(F)cc3)CC2)cc1C	TRPC4 PAM 79
CCOC(=O)C1CCN(Cc2nc3ccc([N+](=O)[O-])cc3c(=O)n2-c2ccc(OC)cc2OC)CC1	TRPC4 agonist 59
COc1ccc(C(CNC(=O)c2ccc(S(=O)(=O)N(C)C)cc2)N(C)C)cc1 (configuration not stated)	TRPC4 agonist 242
O=C(OCC1CCNCC1)c1ccc2c(c1)OCO2	TRPC4 agonist 62
O=C1c2ccccc2C2(c3cc(C(F)(F)F)cc(C(F)(F)F)c3)NCCN12 (configuration not stated)	TRPC4 inh -6
CC(C)(C)c1ccc(C(=O)NCCCN2CCN(CCCNC(=O)c3ccc(C(C)(C)C)cc3)CC2)cc1	none
Cc1ccc(NC(=O)CCC(=O)O)cc1F	none
O=C(Nc1cccc(C(F)(F)F)c1)c1cccc(NS(=O)(=O)c2ccc(O)c(C(=O)O)c2)c1	TRPC4 PAM 22
O=C(CN1C2=NCCCN2c2ccccc21)c1ccc(Br)s1	none
CCCCc1c(O)nc(SCC(=O)N2CCCCCC2)[nH]c1=O	none
COc1ccccc1CNCc1cccc(Oc2ccccc2)c1	Kir21 block -8.78
Fc1ccc(C(c2nnnn2Cc2cccs2)N2CCN(C3CCCC3)CC2)cc1 (configuration not stated)	none
CN1C2CCC1CC(N(CCc1ccccc1)C(=O)c1ccc(Cl)cc1)C2 (configuration not stated)	none
CC1(C)CC(=O)C2=C(C1)NC1=C(C(=O)c3ccccc31)C2c1ccccc1 (configuration not stated)	none
O=C(NCC1CCCO1)C1CCN(S(=O)(=O)Cc2ccccc2)CC1 (configuration not stated)	none
Cc1ccc2cc(C#N)c(N3CCCN(C(=O)C4CCCO4)CC3)nc2c1C (configuration not stated)	Kir21 block -5.7
COC(=O)N1C(=O)[C@](c2ccccc2)(C2CCCC2)N1C(=O)OC	none
c1ccc(-c2csc3nnc(SCc4ccc5c(c4)OCCO5)n23)cc1	Kir21 block -5.2
Cc1ccccc1-n1c(C)cc(/C=C(\C#N)C(=O)NCC2CCCO2)c1C (configuration not stated)	none
CCN(CC)c1ccc(S(=O)(=O)N2CCOCC2)cc1NC(=O)COC(=O)c1ccco1	none
Cc1ccc(C(=O)c2no[n+]([O-])c2C(=O)c2ccc(C)cc2)cc1	TRPC4 PAM 29, Kir21 block -7.9

High-throughput results: PubChem BioAssay, Johns Hopkins Ion Channel Center
